Counter-ions that a name gives are not always drawn.
Legend:
LSD1 = LSD1 (Homo sapiens, UniProt O60341); experiment: Inhibition of LSD1; assay type: biochemical
HAT domain of human p300 = target: T1, HAT domain of human p300 (Homo sapiens, UniProt Q09472); experiment: Inhibition of p300-HAT; assay type: biochemical; details: for inhibitory activity against p300 HAT (in words): tested up to 10 μM; for inhibition at 10 µM: read-out: % inhibition at 10 μM, compound at 10 μM; for activity reduction as compared to 12: ratio of p300 HAT IC50 to that of compound 12
T1 sequence (Q09472 1195-1673): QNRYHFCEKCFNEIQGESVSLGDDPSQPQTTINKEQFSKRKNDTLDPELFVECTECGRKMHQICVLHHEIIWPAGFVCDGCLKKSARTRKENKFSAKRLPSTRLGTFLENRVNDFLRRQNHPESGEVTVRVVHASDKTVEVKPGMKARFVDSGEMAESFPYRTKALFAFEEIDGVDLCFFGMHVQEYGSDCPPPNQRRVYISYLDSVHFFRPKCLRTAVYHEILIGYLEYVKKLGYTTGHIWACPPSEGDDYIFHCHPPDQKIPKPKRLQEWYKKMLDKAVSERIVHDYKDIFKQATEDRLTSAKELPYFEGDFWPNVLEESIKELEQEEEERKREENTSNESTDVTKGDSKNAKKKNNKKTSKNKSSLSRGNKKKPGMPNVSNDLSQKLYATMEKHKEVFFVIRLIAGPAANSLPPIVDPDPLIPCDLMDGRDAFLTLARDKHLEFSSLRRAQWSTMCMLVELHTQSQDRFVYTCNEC

Kasumi-1 leukemia cells = experiment: Western blot of cellular histone acetylation; assay type: cell-based; details: Kasumi-1 cells, 12h, 5 and 10 μM
Outline: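 Kasumi-1 cells (10^6/well) were exposed to test compound at 0, 5 and 10 μM for 12 h. Total histones were extracted by kit, and 2 μg per lane were separated by SDS-PAGE and transferred to PVDF. Blots were probed with antibodies to H3K9Ac, H3K18Ac, H3K27Ac and total H3, then with an anti-rabbit IgG secondary.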

p300 HAT and histone H4 = target: T2, p300 HAT and histone H4 (Homo sapiens, UniProt Q09472); experiment: Alpha assay, binding between p300 HAT and histone H4 peptide
T2 sequence (Q09472 1287-1663 limits assumed): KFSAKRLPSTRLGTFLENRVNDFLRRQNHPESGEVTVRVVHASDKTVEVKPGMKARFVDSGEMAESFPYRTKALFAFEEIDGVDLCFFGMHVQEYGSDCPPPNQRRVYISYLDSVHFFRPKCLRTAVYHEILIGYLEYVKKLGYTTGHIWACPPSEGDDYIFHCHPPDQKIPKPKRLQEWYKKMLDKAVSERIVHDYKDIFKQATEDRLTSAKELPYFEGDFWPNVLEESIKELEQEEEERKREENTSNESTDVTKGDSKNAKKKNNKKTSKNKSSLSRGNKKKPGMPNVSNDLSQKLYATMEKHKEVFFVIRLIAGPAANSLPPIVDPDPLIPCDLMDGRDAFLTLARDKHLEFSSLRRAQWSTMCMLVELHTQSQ

| Compound | inhibitory activity against p300 HAT (in words) (HAT domain of human p300) | other results |
| --- | --- | --- |
| CC(C)(C)c1ccc(-c2cc(C(=O)NCC3CCNCC3)sc2-c2ccc(C(C)(C)C)cc2)cc1 [Compound 1, 4,5-bis(4-(tert-Butyl)phenyl)-N-(piperidin-4-ylmethyl)thiophene-2-carboxamide hydrochloride] | – | inhibition of LSD1 activity at 50 μM (LSD1): did not significantly inhibit |
| CC(C)(C)c1ccc(-c2sc(C(=O)NCC3CCNCC3)cc2-c2ccc(CN3CCNCC3)cc2)cc1 [Compound 7, 5-(4-(tert-Butyl)phenyl)-4-(4-(piperazin-1-ylmethyl)phenyl)-N-(piperidin-4-ylmethyl)thiophene-2-carboxamide hydrochloride] | almost inactive | – |
| CC(C)(C)c1ccc(-c2sc(C(=O)NCC3CCNCC3)cc2-c2ccoc2)cc1 [Compound 8, 5-(4-(tert-Butyl)phenyl)-4-(furan-3-yl)-N-(piperidin-4-ylmethyl)thiophene-2-carboxamide hydrochloride] | – | inhibition at 10 µM (HAT domain of human p300): ~30% |
| CC(C)(C)c1ccc(-c2sc(C(=O)NCC3CCNCC3)cc2-c2cccnc2)cc1 [Compound 9, 5-(4-(tert-Butyl)phenyl)-N-(piperidin-4-ylmethyl)-4-(pyridin-3-yl)thiophene-2-carboxamide hydrochloride] | – | inhibition at 10 µM (HAT domain of human p300): ~30% |
| COc1ccc(-c2ccc(-c3cc(CNCC4CCNCC4)sc3-c3ccc(-c4ccc(OC)cc4)cc3)cc2)cc1 [Compound 10, 1-(4,5-bis(4’-Methoxy-[1,1’-biphenyl]-4-yl)thiophen-2-yl)-N-(piperidin-4-ylmethyl)methanamine hydrochloride] | – | activity reduction as compared to 3 (HAT domain of human p300; removal of the carbonyl group): ~ 50% |
| CC(C)(C)c1ccc(-c2cc(COCC3CCNCC3)sc2-c2ccc(C(C)(C)C)cc2)cc1 [Compound 13, 4-(((4,5-bis(4-(tert-Butyl)phenyl)thiophen-2-yl)methoxy)methyl)piperidine hydrochloride] | complete loss of inhibitory activity | – |
| CC(C)(C)c1ccc(-c2cc(CNC3CCNCC3)sc2-c2ccc(C(C)(C)C)cc2)cc1 [Compound 14, N-((4,5-bis(4-(tert-Butyl)phenyl)thiophen-2-yl)methyl)piperidin-4-amine hydrochloride] | – | activity reduction as compared to 12 (HAT domain of human p300): ~ 8 fold |
| CC(C)(C)c1ccc(-c2cc(CNCCC3CCNCC3)sc2-c2ccc(C(C)(C)C)cc2)cc1 [Compound 15, N-((4,5-bis(4-(tert-Butyl)phenyl)thiophen-2-yl)methyl)-2-(piperidin-4-yl)ethanamine hydrochloride] | – | activity reduction as compared to 12 (HAT domain of human p300): ~3 fold |
| CC(C)(C)c1ccc(-c2cc(CN3CCNCC3)sc2-c2ccc(C(C)(C)C)cc2)cc1 [Compound 18, 1-((4,5-bis(4-(tert-Butyl)phenyl)thiophen-2-yl)methyl)piperazine hydrochloride] | Loss of activity | – |
| CC(C)(C)c1ccc(-c2cc(CN3CCOCC3)sc2-c2ccc(C(C)(C)C)cc2)cc1 [Compound 19, 4-((4,5-bis(4-(tert-Butyl)phenyl)thiophen-2-yl)methyl)morpholine hydrochloride] | Loss of activity | – |
| CCCCc1ccc(-c2cc(CNCC3CCNCC3)sc2-c2ccc(CCCC)cc2)cc1 [Compound 23, 1-(4,5-bis(4-Butylphenyl)thiophen-2-yl)-N-(piperidin-4-ylmethyl)methanamine hydrochloride] | Loss of activity | – |
| CC(C)(C)c1ccc(-c2cc(CNCC3CCNCC3)sc2-c2ccc(CN)cc2)cc1 [Compound 26, 1-(5-(4-(Aminomethyl)phenyl)-4-(4-(tert-butyl)phenyl)thiophen-2-yl)-N-(piperidin-4-ylmethyl)methanamine hydrochloride] | – | activity reduction as compared to 12 (HAT domain of human p300): ~ 3 fold |
| CC(C)(C)c1ccc(-c2sc(CNCC3CCNCC3)cc2-c2ccc(CN)cc2)cc1 [Compound 27, 1-(4-(4-(Aminomethyl)phenyl)-5-(4-(tert-butyl)phenyl)thiophen-2-yl)-N-(piperidin-4-ylmethyl)-methanamine hydrochloride] | major activity loss | – |
| NCc1ccc(-c2cc(CNCC3CCNCC3)sc2-c2ccc(CN)cc2)cc1 [Compound 28, ((5-(((Piperidin-4-ylmethyl)amino)methyl)thiophene-2,3-diyl)bis(4,1-phenylene))dimethanamine hydrochloride] | inactive | cellular acetylation of histone H3K9, H3K18 and H3K27 (Kasumi-1 leukemia cells): no significant activity; effect on binding between p300 HAT and histone H4 (in words) (p300 HAT and histone H4): not interfered |
| OCc1ccc(-c2cc(CNCC3CCNCC3)sc2-c2ccc(CO)cc2)cc1 [Compound 29, ((5-(((Piperidin-4-ylmethyl)amino)methyl)thiophene-2,3-diyl)bis(4,1-phenylene))dimethanol hydrochloride] | weak inhibitor | – |
| c1cc(-c2cc(CNCC3CCNCC3)sc2-c2ccoc2)co1 [Compound 30, 1-(4,5-di(Furan-3-yl)thiophen-2-yl)-N-(piperidin-4-ylmethyl)methanamine hydrochloride] | very low activity | – |
| COc1ccc(-c2cc(CNCC3CCNCC3)sc2-c2ccc(OC)c(OC)c2)cc1OC [Compound 31, 1-(4,5-bis(3,4-Dimethoxyphenyl)thiophen-2-yl)-N-(piperidin-4-ylmethyl)methanamine hydrochloride] | Lack of inhibition | – |
| c1ccc(-c2cccc(-c3cc(CNCC4CCNCC4)sc3-c3cccc(-c4ccccc4)c3)c2)cc1 [Compound 32, 1-(4,5-di([1,1’-Biphenyl]-3-yl)thiophen-2-yl)-N-(piperidin-4-ylmethyl)methanamine hydrochloride] | Lack of inhibition | – |
| CC(C)(C)c1ccc(-c2sc(CNCC3CCNCC3)c(Br)c2-c2ccc(C(C)(C)C)cc2)cc1 [Compound 33, 1-(3-Bromo-4,5-bis(4-(tert-butyl)phenyl)thiophen-2-yl)-N-(piperidin-4-ylmethyl)methanamine hydrochloride] | – | activity reduction as compared to 12 (HAT domain of human p300): ~ 3 fold |
| CC(C)(C)c1ccc(-c2cc(CNCC3CCNCC3)oc2-c2ccc(C(C)(C)C)cc2)cc1 [Compound 34, 1-(4,5-bis(4-(tert-Butyl)phenyl)furan-2-yl)-N-(piperidin-4-ylmethyl)methanamine hydrochloride] | – | IC50 (HAT domain of human p300): 4.9 µM |
| c1cc(-c2ccc(-c3cc(CNCC4CCNCC4)oc3-c3ccc(-c4ccoc4)cc3)cc2)co1 [Compound 35, 1-(4,5-bis(4-(Furan-3-yl)phenyl)furan-2-yl)-N-(piperidin-4-ylmethyl)methanamine hydrochloride] | – | IC50 (HAT domain of human p300): 3 µM |
| CC(C)(C)c1ccc(-c2nc(CNCC3CCNCC3)sc2-c2ccc(C(C)(C)C)cc2)cc1 [Compound 37, 1-(4,5-bis(4-(tert-Butyl)phenyl)thiazol-2-yl)-N-(piperidin-4-ylmethyl)methanamine hydrochloride] | – | activity reduction as compared to 12 (HAT domain of human p300): more than 13 fold |
| CC(C)(C)c1ccc(-c2csc(CNCC3CCNCC3)n2)cc1 [Compound 38, 1-(4-(4-(tert-Butyl)phenyl)thiazol-2-yl)-N-(piperidin-4-ylmethyl)methanamine hydrochloride] | Loss of activity | – |
| CC(C)(C)c1ccc(-c2csc(C(=O)NCC3CCNCC3)n2)cc1 [Compound 39, 4-(4-(tert-Butyl)phenyl)-N-(piperidin-4-ylmethyl)thiazole-2-carboxamide hydrochloride] | Loss of activity | – |
| N-((5,6-bis(4-(Furan-3-yl)phenyl)pyrazin-2-yl)methyl)piperidin-4-amine hydrochloride [Compound 40] | significantly less active than its thiophene analog 11 | – |
